# Source: PubChem BioAssay
# NOD2-RIPK2 inh: inhibitors of human NOD2-RIPK2 interaction | O43353 | CHO BLA complementation NOD2-RIPK2, CCF4 ratio | inhibition, % at 4.98 µM | 0.38% of 360,000 active | AID 624267; in the data active means inhibition above about 21%;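 further: 0% = vehicle only and 100% = reference blocker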
# TLR4-MyD88 BLA: TLR4-MyD88 interaction inhibition in cells; inhibition, % at 8.4 µM; AID 861; O00206+Q99836; HeLa CL3-4 TLR4/MyD88 BLA complementation, FRET ratio; 0.18% of 200,000 active; in the data active means inhibition above about 25%;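 further: 0% = vehicle and 100% = reference inhibitor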
# CHOP UPR activ: apoptotic UPR (CHOP) activation; CHO-CHOP luciferase reporter, luminescence; percent of tunicamycin response over DMSO baseline; activation, % at 10 µM; 0.34% of 330,000 active; AID 449763;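 active means at 10 µM dose, activation of 40% or more, normalized to positive control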;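 further: 100% = tunicamycin at 10 µg/mL and 0% = DMSO alone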
#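 measured by = luciferase luminescence | assay system = CHO-CHOP cells, stable luciferase reporter of PERK-eIF2a-CHOP signalling | amount = 500 reporter cells seeded per well | timing = 6 h compound exposure at 37 °C after overnight seeding | controls = positive tunicamycin 10 µg/mL, negative DMSO alone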
# XBP1 UPR activ: activators of adaptive arm of unfolded protein response (XBP1). AID 463104. CHO-XBP1 luciferase reporter, IRE1-XBP1 UPR activation, luminescence; percent of tunicamycin response, DMSO as zero. 0.33% of 330,000 active. activation, % at 20 µM;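 active means versus positive control, 20 µM dose yields 30% or more activation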;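 further: 100% = tunicamycin at 10 µg/mL and 0% = DMSO only wells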
#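 Material – CHO cell line with stable XBP1 luciferase reporter · Buffer or medium – F12 plus 10% FBS · Compound – single point, 20 µM final compound, 1% DMSO · Schedule – 16-18 h cell attachment at 37 °C, then 6 h compound exposure · Signal – Steady-Glo luminescence read · Benchmarks – high control tunicamycin 10 µg/mL final, low control DMSO vehicle only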
# TLR9-MyD88 block: blocks human TLR9 binding to MyD88 | 0.21% of 340,000 active | CHO BLA complementation TLR9-MyD88, CCF4 FRET ratio | inhibition, % at 4.98 µM;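 active means inhibition above the mean over all tested compounds plus 3 SD, cut at about 21% in these data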;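 further: 0% = DMSO only wells and 100% = clavulanate BLA inhibitor control wells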
# Target sequence (Q99836 whole entry, looked up): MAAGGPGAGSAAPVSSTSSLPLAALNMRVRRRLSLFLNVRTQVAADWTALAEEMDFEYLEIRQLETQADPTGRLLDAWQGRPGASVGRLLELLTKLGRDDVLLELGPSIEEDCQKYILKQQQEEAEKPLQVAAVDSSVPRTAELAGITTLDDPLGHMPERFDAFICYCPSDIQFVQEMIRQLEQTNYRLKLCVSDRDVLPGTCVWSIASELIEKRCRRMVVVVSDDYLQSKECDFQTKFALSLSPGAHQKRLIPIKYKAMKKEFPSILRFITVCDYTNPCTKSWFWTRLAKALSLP
# Target sequence (Q9NR96 whole entry, looked up): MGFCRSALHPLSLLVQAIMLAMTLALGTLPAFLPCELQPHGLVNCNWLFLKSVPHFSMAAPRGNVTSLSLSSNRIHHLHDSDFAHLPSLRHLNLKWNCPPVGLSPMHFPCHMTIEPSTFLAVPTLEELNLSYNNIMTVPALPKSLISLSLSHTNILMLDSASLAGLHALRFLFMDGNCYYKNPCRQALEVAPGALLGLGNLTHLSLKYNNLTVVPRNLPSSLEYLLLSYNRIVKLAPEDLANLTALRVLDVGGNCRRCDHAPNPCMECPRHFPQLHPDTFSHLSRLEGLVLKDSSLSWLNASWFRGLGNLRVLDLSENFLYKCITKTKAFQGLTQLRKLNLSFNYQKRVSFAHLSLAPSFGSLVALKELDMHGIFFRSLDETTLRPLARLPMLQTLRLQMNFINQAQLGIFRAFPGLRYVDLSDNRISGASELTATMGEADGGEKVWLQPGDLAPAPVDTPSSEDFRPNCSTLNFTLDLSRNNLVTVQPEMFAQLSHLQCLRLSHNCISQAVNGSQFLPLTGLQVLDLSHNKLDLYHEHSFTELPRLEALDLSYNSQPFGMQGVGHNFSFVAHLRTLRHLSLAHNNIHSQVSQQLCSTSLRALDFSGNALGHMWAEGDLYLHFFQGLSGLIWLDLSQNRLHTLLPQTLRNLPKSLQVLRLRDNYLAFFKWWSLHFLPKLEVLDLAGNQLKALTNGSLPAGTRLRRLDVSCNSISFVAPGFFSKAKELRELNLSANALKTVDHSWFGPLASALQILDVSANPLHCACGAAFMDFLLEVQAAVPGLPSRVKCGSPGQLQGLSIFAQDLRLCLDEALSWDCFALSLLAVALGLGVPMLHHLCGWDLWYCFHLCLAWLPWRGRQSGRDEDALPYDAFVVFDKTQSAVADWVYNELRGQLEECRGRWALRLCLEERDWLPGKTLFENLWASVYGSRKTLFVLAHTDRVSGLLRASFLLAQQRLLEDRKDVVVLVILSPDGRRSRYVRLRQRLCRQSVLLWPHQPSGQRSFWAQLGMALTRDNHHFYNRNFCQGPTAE
# CHOP inh: CHOP inhibition in unfolded protein response; 3.8% of 220,000 active; inhibition, % at 10 µM; CHO-K1 CHOP-promoter luciferase, tunicamycin-induced, 15-18 h;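 active means compounds that reduced the stress-induced luciferase reporter signal by more than about 70% of percent inhibition, limit read from the data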;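 further: 0% = tunicamycin plus vehicle and 100% = wells without tunicamycin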
# * = called active by the depositor; . = no result given. The full list was thinned out, with hits kept by preference.
SMILES,NOD2-RIPK2 inh,TLR4-MyD88 BLA,CHOP UPR activ,XBP1 UPR activ,TLR9-MyD88 block,CHOP inh
CCOC(=O)c1cc(=O)n(Cc2ccccc2C)c2ccccc12,-5.7,-5.1,-1.4,1.6,-7.6,70.6*
O=C(NCCc1ccccc1F)C1CC(=O)N(c2cccc(C(F)(F)F)c2)C1 (configuration not stated),-0.2,.,.,.,4.6,.
Cc1ccc(NC(=O)c2sc3ccccc3c2Cl)nc1,-8.0,-4.9,-2.7,-8.1,10.7,94.3*
CNC(=O)[C@H]1O[C@@H](n2cnc3c(NCc4ccc(N)cc4)ncnc32)C(O)[C@H]1O (some centres not stated),.,.,.,.,.,-27.9
CCC(C)n1c(SCc2ccc([N+](=O)[O-])cc2)nc2ccsc2c1=O (configuration not stated),6.8,0.4,1.8,1.5,-16.2,73.7*
Fc1ccc(Oc2nccc(-c3ccc(Cl)cc3)n2)cc1,-2.6,-11.6,4.0,7.4,-11.1,81.0*
CC[C@]12c3[nH]c4cc(CCC(=O)N(C)C)ccc4c3CCN1C(=O)[C@@H](CC(=O)NCCc1ccccn1)C[C@@H]2C(=O)N1CCN(C(=O)c2ccco2)CC1,-8.0,.,4.0,-0.1,-6.7,.
CC(C)c1cc(Br)ccc1OCCCN1C(=O)NC(C)(C)C1=O,6.5,-8.2,0.3,0.9,2.5,73.0*
N#C/C(=C(/O)CN1CCCCC1)c1nc(-c2ccc(Cl)cc2)cs1,1.4,-2.5,1.9,2.6,-12.6,42.4
CC(C)CCOc1cccc(OCC(=O)O)c1,1.0,4.0,-1.4,-0.9,-5.0,86.3*
COc1ccc2ccccc2c1/C=N\NC(=O)c1ccc(C)s1,7.7,.,0.8,-1.0,-2.6,.
O=S(=O)(Nc1cc(Sc2cccc3cccnc23)c(O)c2ccccc12)c1ccccc1,.,14.3,.,.,.,101.0*
Cc1ccc(Cc2c(C(C)(C)C)nc3cc(C)c(Br)c(C)n23)cc1,-10.3,.,.,.,.,.
COc1cc(OC)c2c(-c3ccccc3)cc(=O)oc2c1C(CCN1CCCC1)c1ccc2c(c1)OCO2 (configuration not stated),-5.6,.,3.1,5.6,-10.7,-24.2
CCC(=O)N1CCN(c2ccc(Cl)cc2NC(=O)Cc2ccc(Cl)cc2)CC1,8.6,5.8,-2.2,-1.3,4.2,80.5*
CN(C)S(=O)(=O)c1cccc(-n2sc3ccccc3c2=O)c1,-4.2,-19.8,3.6,-2.7,3.9,93.5*
O=[N+]([O-])c1ccc(COc2ccc(-c3[nH]ncc3-c3ccc(Cl)cc3)c(O)c2)cc1,-2.6,-7.5,2.2,-0.1,-14.3,81.5*
CN(CCOc1ccc(Cl)cc1)C(=O)c1cccc(S(=O)(=O)N2CCN(Cc3ccccc3)CC2)c1,1.4,.,.,.,-11.7,.
CCOC(=O)c1cc(-c2ccccc2)n(CCC(=O)O)c1C,-7.5,2.3,0.3,-2.7,0.6,19.9
CC1(C(=O)NS(=O)(=O)c2ccccc2Cl)CCN1C(=O)Cc1cccs1 (configuration not stated),9.3,.,.,.,.,.
COC(=O)c1ccc(Cn2c(C)c(C(=O)NCc3cccc(C(F)(F)F)c3)sc2=O)o1,-2.5,.,.,.,.,.
CCOC(=O)c1ccccc1NC(=O)CSc1ncc(C(=O)OCC)c(N)n1,-4.3,-9.2,-0.3,0.4,-4.5,74.5*
N#Cc1sc2nc(C3CC3)cc(-c3ccccc3)c2c1N,2.0,8.3,-0.3,2.0,4.5,63.7
CCC(Oc1cc(Cl)ccc1Cl)C(=O)NNC(=O)CCC(=O)O (configuration not stated),5.4,-3.2,-1.0,-3.3,-2.7,6.8
Cc1ccc(-n2cc(CNCCCn3ccnc3C)c(-c3ccc(F)cc3)n2)cc1,2.2,-8.6,0.8,2.0,-2.7,-22.7
Oc1ccccc1C1NN=C(c2ccccc2)S1 (configuration not stated),-6.4,.,1.5,-3.4,-2.6,.
COc1ccc(C2CC(C)(c3ccc(OC)cc3OC)Nc3ccccc3N2)c(OC)c1 (configuration not stated),-5.7,5.0,1.8,0.5,1.5,79.7*
Cc1cccc(C(C(=O)NC2CCCCC2)N(Cc2cccnc2)C(=O)c2csnn2)c1 (configuration not stated),-6.2,.,1.0,-1.7,6.6,.
